Experimental findings from ChEMBL document CHEMBL1143086, “Novel HCV NS5B polymerase inhibitors derived from 4-(1',1'-dioxo-1',4'-dihydro-1'lambda(6)-benzo[1',2',4']thiadiazin-3'-yl)-5-hydroxy-2H-pyridazin-3-ones. Part 3: Further optimization of the 2-, 6-, and 7'-substituents and initial pharmacokinetic assessments” (Bioorg Med Chem Lett, 2008) are described below.

≈ marks a conversion by molar mass, not a printed value.

A short description of data set [1]: Volume of distribution at steady state in cynomolgus monkey at 5 mg/kg, iv. It is filed as ADME, organism-based, Macaca fascicularis. More on the design: dose 5 mg/kg, route intravenous. As to conditions: in vivo, read-out: Vdss.
A short description of data set [2]: Oral bioavailability in cynomolgus monkey at 5 mg/kg. It counts as ADME, organism-based, Macaca fascicularis. Particulars: in vivo.
Data set [3] is described as follows: Apparent permeability from apical to basolateral side in human Caco-2 cells at 10 uM. It is filed as ADME, cell-based. Background: Caco-2 monolayers are a common model of the intestinal barrier.
For data set [4], the system named is Cynomolgus monkey. Briefly: AUC (0 to infinity) in cynomolgus monkey at 5 mg/kg, po. Particulars: in vivo. It is filed as ADME, organism-based, Macaca fascicularis, Plasma. More on the design: time infinity, dose 5 mg/kg, route oral.
The subject of data set [5] is Cynomolgus monkey. Briefly: AUC (0 to infinity) in cynomolgus monkey at 5 mg/kg, iv. As to conditions: in vivo. More on the design: time infinity, dose 5 mg/kg, route intravenous. It is filed as ADME, organism-based, Macaca fascicularis, Plasma.
Data set [6] can be described thus: Aqueous solubility at pH 7.4. It counts as physicochemical. Particulars: buffer. The procedure, abridged: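 Solubility determined in water at pH 7.4.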
Data set [7] in a line: Volume of distribution at steady state in iv dosed Sprague-Dawley rat. As to conditions: in vivo, read-out: Vdss. It is filed as ADME, organism-based. The procedure, abridged: (§1)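 Sprague–Dawley rats got a single 3 mg/kg dose iv or po, with n = 12 (po) and 3 (iv). Plasma concentrations were followed over time to derive PK parameters.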
The test system of data set [8] is Rattus norvegicus. In words: AUC (0 to infinity) in iv dosed Sprague-Dawley rat. It is filed as ADME, organism-based, Plasma. More on the design: time infinity, route intravenous. Particulars: in vivo. The procedure, abridged: as §1
The nature of data set [9]: Ratio of drug level in liver to plasma in Sprague-Dawley rat at 3 mg/kg, po after 12 hrs. It counts as ADME, organism-based. More on the design: dose 3 mg/kg, route oral. As to conditions: liver and plasma. The procedure, abridged:
(§2)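 Sprague–Dawley rats were given a single 3 mg/kg dose iv or po. Plasma and liver concentrations were measured at 1, 4, 8 and 12 h. Liver was not sampled at 1, 4 or 8 h after iv dosing. Liver-to-plasma concentration ratio was calculated at each time point.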

Data set [10] is described as follows: Oral bioavailability in Sprague-Dawley rat. It is filed as ADME, organism-based. Particulars: in vivo. The procedure, abridged: as §1
For data set [11], the system named is Rattus norvegicus. Briefly: AUC (0 to infinity) in po dosed Sprague-Dawley rat. Particulars: in vivo. It is filed as ADME, organism-based, Plasma. More on the design: time infinity, route oral. The method, boiled down:
as §1

The nature of data set [12]: Ratio of drug level in liver to plasma in Sprague-Dawley rat at 3 mg/kg, po after 8 hrs. It is filed as ADME, organism-based. More on the design: dose 3 mg/kg, route oral. Particulars: liver and plasma. The method, boiled down:
as §2

The nature of data set [13]: Ratio of drug level in liver to plasma in Sprague-Dawley rat at 3 mg/kg, po after 4 hrs. Particulars: liver and plasma. It counts as ADME, organism-based. More on the design: dose 3 mg/kg, route oral. The method, boiled down: as §2
Data set [14] can be described thus: Ratio of drug level in liver to plasma in Sprague-Dawley rat at 3 mg/kg, po after 1 hr. It counts as ADME, organism-based. More on the design: dose 3 mg/kg, route oral. Particulars: liver and plasma. The procedure, abridged:
as §2

Data set [15] can be described thus: Ratio of drug level in liver to plasma in Sprague-Dawley rat at 3 mg/kg, iv after 12 hrs. As to conditions: liver and plasma. It counts as ADME, organism-based. More on the design: dose 3 mg/kg, route intravenous. The method, boiled down: as §2

As for `CC(C)(C)CCn1nc(-c2cccs2)c(O)c(C2=Nc3ccc(NS(C)(=O)=O)cc3S(=O)(=O)N2)c1=O`, the Vd in [1] was determined as 0.039 L/kg. For the same compound, in data set [2], the bioavailability (commonly the share of a dose that reaches the circulation, judged against a reference dose that is usually intravenous) came to 1%. Moreover, the apparent permeability from apical to basolateral (Papp A→B) – broadly, how fast a substance crosses the layer from the apical side – at 10 µM in data set [3] is 0.06 ×10⁻⁶ cm/s. In addition, the AUC (in general, concentration integrated over time) with Cynomolgus monkey [4] is 241 ng·h/mL; with Cynomolgus monkey [5], 17600 ng·h/mL. In data set [6], the concentration in solution (solubility) was 44 µM (≈ 24.3 µg/mL).
As to `CC(C)CCn1nc(-c2cccs2)c(O)c(C2=Nc3ccc(NS(C)(=O)=O)cc3S(=O)(=O)N2)c1=O`, the figures for the Vd in data set [1] and in [7] were 0.096 L/kg and 0.453 L/kg, respectively. In addition, the area under the curve (AUC) in the data set on Rattus norvegicus [8] is 3630 ng·h/mL; in the data set on Cynomolgus monkey [4] it was 124 ng·h/mL; in the data set on Cynomolgus monkey [5], 10500 ng·h/mL; in the data set with Rattus norvegicus [11] it was 27 ng·h/mL. The bioavailability in [2] and in [10] was 1% in each case. Also, the Papp A→B at 10 µM in [3] amounted to 0.016 ×10⁻⁶ cm/s. The concentration ratio (Kp) (usually tissue or fluid exposure divided by exposure in the circulation) at 12 h in data set [9] was 64; in [15], 4. The amount in solution in data set [6] (solubility) came to 55 µM (≈ 29.6 µg/mL). The concentration ratio (Kp) at 8 h in data set [12] worked out at 78. The Kp at 4 h in data set [13] is 243. Moreover, in [14], the Kp at 1 h is 431.
